Results from ChEMBL document CHEMBL2169868, “Flavone-based novel antidiabetic and antidyslipidemic agents” (J Med Chem, 2012).
Activity calls are given as the source filed them. The calls are words filed in the database; no cut-off is given here.

Columns and labels:
Type in all cases: functional
[1] = tested on: Rattus norvegicus; experiment: Antihyperlipidemic activity in Triton-induced dyslipidemic Wistar rat model assessed as reduction in phospholipid level at 100 mg/kg, po; parameters: scale not given: the % may be the effect or the level left
Outline: (§1)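 Male Wistar rats, 8−10 weeks, about 160 g, fed normal pellet diet. Triton X-100 given at 400 mg/kg ip; compound given orally in 1% gum acacia. Retro-orbital blood taken 18 h after Triton and serum separated at 1500g for 10 min. TG and cholesterol measured by kit. Mean % change versus dyslipidemic control, 5 animals.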

[2] = tested on: Rattus norvegicus; experiment: Antihyperlipidemic activity in Triton-induced dyslipidemic Wistar rat model assessed as reduction in cholesterol level at 100 mg/kg, po; parameters: scale not given: the % may be the effect or the level left; outline: as §1
[3] = tested on: Rattus norvegicus; experiment: Antihyperlipidemic activity in Triton-induced dyslipidemic Wistar rat model assessed as reduction in triglyceride level at 100 mg/kg, po; parameters: scale not given: the % may be the effect or the level left; outline: as §1
[4] = tested on: Rattus norvegicus; experiment: Antidiabetic activity in sucrose challenged streptozotocin-induced diabetic Sprague-Dawley rat model assessed as reduction in glucose levels at 100 mg/kg, po measured after 5 hrs; parameters: scale not given: the % may be the effect or the level left
[5] = tested on: Rattus norvegicus; experiment: Antidiabetic activity in sucrose challenged streptozotocin-induced diabetic Sprague-Dawley rat model assessed as reduction in glucose levels at 100 mg/kg, po measured after 24 hrs; parameters: scale not given: the % may be the effect or the level left
[6] = tested on: Rattus norvegicus; experiment: Antidiabetic activity in sucrose loaded Wistar rat model assessed as reduction in glucose levels at 100 mg/kg, po

SMILES: COc1ccc(-c2cc(=O)c3ccc(OCC(O)CN4CCN(c5ccccc5)CC4)cc3o2)cc1OC (stereo unspecified)
- Activity [1]: 22%
- Activity [2]: 23%
- Activity [3]: 19%
- Activity [4]: 4.35%
- Activity [5]: 2.34%

SMILES: COc1cc(OC)cc(-c2cc(=O)c3ccc(OCC(O)CNC(C)(C)C)cc3o2)c1 (stereo unspecified)
- Activity [1]: 19%
- Activity [2]: 21%
- Activity [3]: 17%
- Activity [6]: inactive
- Activity [4]: 4.86%
- Activity [5]: 2.36%

SMILES: CC(C)(C)NCC(O)COc1ccc2c(=O)cc(-c3cc(OCc4cc(Cl)cc(Cl)c4)cc(OCc4cc(Cl)cc(Cl)c4)c3)oc2c1 (stereo unspecified)
- Activity [1]: 12.2%
- Activity [2]: 8.93%
- Activity [3]: 11.3%
- Activity [6]: 25.9%
- Activity [4]: 14.2%
- Activity [5]: inactive

SMILES: Cc1ccc(COc2cc(OCc3ccc(C)cc3)cc(-c3cc(=O)c4ccc(OCC(O)CNC(C)C)cc4o3)c2)cc1 (stereo unspecified)
- Activity [1]: 26.5%
- Activity [2]: 20.3%
- Activity [3]: 25.6%
- Activity [6]: 51.6%
- Activity [4]: 22.8%
- Activity [5]: 11.9%

SMILES: COc1cc(OC)cc(-c2cc(=O)c3ccc(OCC(O)CN4CCN(c5ccccc5)CC4)cc3o2)c1 (stereo unspecified)
- Activity [1]: 12.8%
- Activity [2]: 14.3%
- Activity [3]: 17.3%
- Activity [6]: inactive

SMILES: CC(C)(C)NCC(O)COc1ccc2c(=O)cc(-c3ccc(O)c(O)c3)oc2c1 (stereo unspecified)
- Activity [1]: 23%
- Activity [2]: 21%
- Activity [3]: 25%
- Activity [6]: inactive

SMILES: COc1cc(-c2cc(=O)c3ccc(OCC(O)CN4CCN(c5ccccc5)CC4)cc3o2)cc(OC)c1OC (stereo unspecified)
- Activity [1]: 8%
- Activity [2]: 19%
- Activity [3]: 23%
- Activity [4]: 2.36%
- Activity [5]: 0.24%

SMILES: COc1cc(-c2cc(=O)c3ccc(OCC(O)CNC(C)C)cc3o2)cc(OC)c1OC (stereo unspecified)
- Activity [1]: 16%
- Activity [2]: 18%
- Activity [3]: 19%
- Activity [6]: 20.7%

SMILES: CC(C)NCC(O)COc1ccc2c(=O)cc(-c3ccc(O)c(O)c3)oc2c1 (stereo unspecified)
- Activity [1]: 13%
- Activity [2]: 15%
- Activity [3]: 19%
- Activity [6]: inactive

SMILES: CC(C)(C)NCC(O)COc1ccc2oc(-c3ccc(O)c(O)c3)cc(=O)c2c1 (stereo unspecified)
- Activity [1]: 23%
- Activity [2]: 24%
- Activity [3]: 25%
- Activity [4]: inactive
- Activity [5]: inactive

SMILES: Cc1ccccc1COc1cc(OCc2ccccc2C)cc(-c2cc(=O)c3ccc(OCC(O)CNC(C)C)cc3o2)c1 (stereo unspecified)
- Activity [1]: 24.1%
- Activity [2]: 13.5%
- Activity [3]: 26.2%
- Activity [6]: 4.65%

SMILES: COc1cc(-c2cc(=O)c3ccc(OCC(O)CNC(C)(C)C)cc3o2)cc(OC)c1OC (stereo unspecified)
- Activity [1]: 26%
- Activity [2]: 24%
- Activity [3]: 28%
- Activity [6]: inactive

SMILES: COc1cc(OC)cc(-c2cc(=O)c3ccc(OCC(O)CNC(C)C)cc3o2)c1 (stereo unspecified)
- Activity [1]: 21%
- Activity [2]: 17%
- Activity [3]: 24%
- Activity [4]: inactive
- Activity [5]: inactive

SMILES: CC(C)(C)NCC(O)COc1ccc2oc(-c3ccc(OCc4ccccc4)c(OCc4ccccc4)c3)cc(=O)c2c1 (stereo unspecified)
- Activity [1]: 12%
- Activity [2]: 21%
- Activity [3]: 17%
- Activity [6]: 21.8%
- Activity [5]: 0.36%

SMILES: Cc1ccc(COc2cc(OCc3ccc(C)cc3)cc(-c3cc(=O)c4ccc(OCC(O)CNC(C)(C)C)cc4o3)c2)cc1 (stereo unspecified)
- Activity [1]: 16.2%
- Activity [2]: 11.2%
- Activity [3]: 12.8%
- Activity [6]: 13.6%

SMILES: COc1ccc(-c2cc(=O)c3ccc(OCC(O)CNC(C)C)cc3o2)cc1OC (stereo unspecified)
- Activity [6]: 23.9%
- Activity [4]: 13.8%
- Activity [5]: 6.83%

SMILES: O=c1cc(-c2cc(OCc3ccccc3)cc(OCc3ccccc3)c2)oc2cc(OCC(O)CN3CCN(c4ccccc4)CC3)ccc12 (stereo unspecified)
- Activity [1]: 21%
- Activity [2]: 24%
- Activity [3]: 17%
- Activity [4]: 14.3%

SMILES: CC(C)(C)NCC(O)COc1ccc2c(=O)cc(-c3cc(O)cc(O)c3)oc2c1 (stereo unspecified)
- Activity [1]: 4%
- Activity [2]: 17%
- Activity [3]: 16%
